Measured values published in ChEMBL document CHEMBL1155841, “Methyl (11aS)-1,2,3,5,11,11a-hexahydro-3,3-dimethyl-1-oxo-6H-imidazo-[3',4':1,2]pyridin[3,4-b]indol-2-substituted acetates: synthesis and three-dimensional quantitative structure-activity relationship investigation as a class of novel vasodilators” (2008).

species: Rattus norvegicus; assay: Vasorelaxation activity against noradrenaline-induced hypertonic contraction in Wistar rat aorta strips at 50 uM; format: functional; design: scale not given: the % may be the effect or the level left
Procedure, shortened: (§1)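 Aortic strips first contracted with 59 µM noradrenaline, then washed out and stabilized for 30 min. After fresh solution, 59 µM NE was re-added, and peak contraction was taken as 100%. Test agent, dissolved in ethanol, was then added, with ethanol alone as vehicle control. Percent relaxation of the NE contraction was recorded as activity, given as mean ± SD, n = 6.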

Row | SMILES | Activity [%]
1 | COC(=O)[C@H](CO)N1C(=O)[C@@H]2Cc3c([nH]c4ccccc34)CN2C1(C)C | 16.9
2 | COC(=O)[C@H](C(C)O)N1C(=O)[C@@H]2Cc3c([nH]c4ccccc34)CN2C1(C)C (some centres undefined) | 0
3 | COC(=O)CC[C@@H](C(=O)OC)N1C(=O)[C@@H]2Cc3c([nH]c4ccccc34)CN2C1(C)C | 9.9
4 | COC(=O)[C@H](C)N1C(=O)[C@@H]2Cc3c([nH]c4ccccc34)CN2C1(C)C | 91.8
5 | COC(=O)[C@H](Cc1c[nH]cn1)N1C(=O)[C@@H]2Cc3c([nH]c4ccccc34)CN2C1(C)C | 0
6 | COC(=O)[C@H](CCCNC(=N)N)N1C(=O)[C@@H]2Cc3c([nH]c4ccccc34)CN2C1(C)C | 36.7
7 | COC(=O)[C@H](CCSC)N1C(=O)[C@@H]2Cc3c([nH]c4ccccc34)CN2C1(C)C | 15.1
8 | COC(=O)[C@H](Cc1ccccc1)N1C(=O)[C@@H]2Cc3c([nH]c4ccccc34)CN2C1(C)C | 0
9 | COC(=O)[C@H](Cc1ccc(O)cc1)N1C(=O)[C@@H]2Cc3c([nH]c4ccccc34)CN2C1(C)C | 16.3
10 | CC(=O)OCC[N+](C)(C)C [ACETYLCHOLINE] | 42.3
11 | COC(=O)CN1C(=O)[C@@H]2Cc3c([nH]c4ccccc34)CN2C1(C)C | 45.5
12 | CCC(C)[C@@H](C(=O)OC)N1C(=O)[C@@H]2Cc3c([nH]c4ccccc34)CN2C1(C)C (some centres undefined) | 34
13 | COC(=O)[C@H](Cc1c[nH]c2ccccc12)N1C(=O)[C@@H]2Cc3c([nH]c4ccccc34)CN2C1(C)C | 63.5
14 | COC(=O)[C@H](CC(N)=O)N1C(=O)[C@@H]2Cc3c([nH]c4ccccc34)CN2C1(C)C | 0
15 | COC(=O)[C@H](CC(C)C)N1C(=O)[C@@H]2Cc3c([nH]c4ccccc34)CN2C1(C)C | 15.7
16 | COC(=O)[C@H](C(C)C)N1C(=O)[C@@H]2Cc3c([nH]c4ccccc34)CN2C1(C)C | 24.2
17 | COC(=O)C[C@@H](C(=O)OC)N1C(=O)[C@@H]2Cc3c([nH]c4ccccc34)CN2C1(C)C | 6.3
18 | COC(=O)[C@H](CCC(N)=O)N1C(=O)[C@@H]2Cc3c([nH]c4ccccc34)CN2C1(C)C | 0

species: Rattus norvegicus; assay: Vasorelaxation activity against noradrenaline-induced hypertonic contraction in Wistar rat aorta strips; format: functional; procedure, shortened: as §1

Row | SMILES | Activity
19 | COC(=O)[C@H](C)N1C(=O)[C@@H]2Cc3c([nH]c4ccccc34)CN2C1(C)C | Dose-dependent effect
20 | CCC(C)[C@@H](C(=O)OC)N1C(=O)[C@@H]2Cc3c([nH]c4ccccc34)CN2C1(C)C (some centres undefined) | Dose-dependent effect
21 | COC(=O)[C@H](Cc1c[nH]c2ccccc12)N1C(=O)[C@@H]2Cc3c([nH]c4ccccc34)CN2C1(C)C | Dose-dependent effect

species: Rattus norvegicus; assay: Vasorelaxation activity against noradrenaline-induced hypertonic contraction in Wistar rat aorta strips at 5 mM; format: functional; design: scale not given: the % may be the effect or the level left; procedure, shortened: as §1

Row | SMILES | Activity [%]
22 | CN1CC(=O)N2[C@H](c3ccc4c(c3)OCO4)c3[nH]c4ccccc4c3C[C@@H]2C1=O [TADALAFIL] | 89.9
23 | COC(=O)[C@H](CC(C)C)NC(=O)[C@@H]1Cc2c([nH]c3ccccc23)CN1C(=O)OC(C)(C)C | 7.8
24 | COC(=O)CC[C@H](NC(=O)[C@@H]1Cc2c([nH]c3ccccc23)CN1C(=O)OC(C)(C)C)C(=O)OC | 0
25 | COC(=O)CNC(=O)[C@@H]1Cc2c([nH]c3ccccc23)CN1C(=O)OC(C)(C)C | 13.5
26 | COC(=O)[C@H](Cc1c[nH]cn1)NC(=O)[C@@H]1Cc2c([nH]c3ccccc23)CN1C(=O)OC(C)(C)C | 0
27 | CCC(C)[C@H](NC(=O)[C@@H]1Cc2c([nH]c3ccccc23)CN1C(=O)OC(C)(C)C)C(=O)OC (some centres undefined) | 10.9
28 | COC(=O)[C@H](CO)NC(=O)[C@@H]1Cc2c([nH]c3ccccc23)CN1C(=O)OC(C)(C)C | 6.1
29 | COC(=O)[C@H](Cc1ccc(O)cc1)NC(=O)[C@@H]1Cc2c([nH]c3ccccc23)CN1C(=O)OC(C)(C)C | 7.4
30 | COC(=O)[C@H](CCCNC(=N)N)NC(=O)[C@@H]1Cc2c([nH]c3ccccc23)CN1C(=O)OC(C)(C)C | 11.3
31 | COC(=O)[C@@H](NC(=O)[C@@H]1Cc2c([nH]c3ccccc23)CN1C(=O)OC(C)(C)C)C(C)C | 8.9
32 | COC(=O)[C@H](Cc1c[nH]c2ccccc12)NC(=O)[C@@H]1Cc2c([nH]c3ccccc23)CN1C(=O)OC(C)(C)C | 15.2
33 | COC(=O)[C@H](CC(N)=O)NC(=O)[C@@H]1Cc2c([nH]c3ccccc23)CN1C(=O)OC(C)(C)C | 0
34 | COC(=O)[C@H](C)NC(=O)[C@@H]1Cc2c([nH]c3ccccc23)CN1C(=O)OC(C)(C)C | 18.8
35 | COC(=O)C[C@H](NC(=O)[C@@H]1Cc2c([nH]c3ccccc23)CN1C(=O)OC(C)(C)C)C(=O)OC | 0
36 | COC(=O)[C@@H](NC(=O)[C@@H]1Cc2c([nH]c3ccccc23)CN1C(=O)OC(C)(C)C)C(C)O (some centres undefined) | 0
37 | COC(=O)[C@H](CCC(N)=O)NC(=O)[C@@H]1Cc2c([nH]c3ccccc23)CN1C(=O)OC(C)(C)C | 0
38 | COC(=O)[C@H](CCSC)NC(=O)[C@@H]1Cc2c([nH]c3ccccc23)CN1C(=O)OC(C)(C)C | 6
39 | COC(=O)[C@H](Cc1ccccc1)NC(=O)[C@@H]1Cc2c([nH]c3ccccc23)CN1C(=O)OC(C)(C)C | 0
